Results taken from ChEMBL document CHEMBL1240415, “Design, synthesis and antimicrobial activities of some new quinoline derivatives carrying 1,2,3-triazole moiety” (2010).
≈ marks a conversion by molar mass, not a printed value.

Key:
Format in all cases: functional
Klebsiella pneumoniae = assay: Antibacterial activity against recultured Klebsiella pneumoniae after 3 to 4 days by serial plate dilution method; details: for MIC: Klebsiella pneumoniae
Method in brief: (§1)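 Serial dilutions in Mueller-Hinton broth in tubes, pH adjusted to 5.0 with phosphate buffer. Inoculated with a standardized bacterial suspension and incubated 16–18 h at 37 °C. MIC is the lowest concentration with no visible growth, tested over 6.25–100 µg/mL. Zones come from an agar well diffusion assay: compounds in DMSO are added to wells in seeded agar, DMSO control, triplicate plates, 37 °C for 3–4 days, inhibition zone diameter in mm.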

Talaromyces marneffei = assay: Antifungal activity against recultured Penicillium marneffei after 3 to 4 days by serial plate dilution method; details: for MIC: Talaromyces marneffei
Method in brief: (§2)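 Sabouraud agar made from peptone, glucose and agar in water, pH 5.7. Fungal spores suspended in normal saline and used to lawn the plates, which were dried 1 h at 37 °C. Wells punched and compounds added in DMSO, with a DMSO solvent control. Triplicate plates held at 37 °C for 3–4 days. Read-out is inhibition zone diameter.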

Staphylococcus aureus = assay: Antibacterial activity against Staphylococcus aureus ATTC 25923 after 3 to 4 days by serial plate dilution method; details: for MIC: Staphylococcus aureus, ATTC 25923; method in brief: as §1
Streptococcus pyogenes = assay: Antibacterial activity against Streptococcus pyogenes after 3 to 4 days by serial plate dilution method; details: for MIC: Streptococcus pyogenes; method in brief: as §1
Candida albicans = assay: Antifungal activity against Candida albicans after 3 to 4 days by serial plate dilution method; details: for MIC: Candida albicans; method in brief: as §2
Aspergillus flavus = assay: Antifungal activity against Aspergillus flavus NCIM 524 after 3 to 4 days by serial plate dilution method; details: for MIC: Aspergillus flavus, NCIM 524; method in brief: as §2
[1] = test system: Trichophyton mentagrophytes; assay: Antifungal activity against recultured Trichophyton mentagrophytes after 3 to 4 days by serial plate dilution method; details: for MIC: Trichophyton mentagrophytes; method in brief: as §2
Pseudomonas aeruginosa = assay: Antibacterial activity against Pseudomonas aeruginosa ATCC 27853 after 3 to 4 days by serial plate dilution method; details: for MIC: Pseudomonas aeruginosa, ATCC 27853; method in brief: as §1
Escherichia coli = assay: Antibacterial activity against Escherichia coli ATTC 25922 after 3 to 4 days by serial plate dilution method; details: for MIC: Escherichia coli, ATTC 25922; method in brief: as §1
Aspergillus fumigatus = assay: Antifungal activity against Aspergillus fumigatus NCIM 902 after 3 to 4 days by serial plate dilution method; details: for MIC: Aspergillus fumigatus, NCIM 902; method in brief: as §2

COc1ccc2nc(C)cc(-n3cc(CN4CCN(c5ccccc5F)CC4)nn3)c2c1
diameter of the inhibition zone (DIZ) (Klebsiella pneumoniae): 10 mm
MIC (Klebsiella pneumoniae): 6.25 µg/mL (≈ 14.5 µM)
diameter of the inhibition zone (DIZ) (Talaromyces marneffei): 12 mm
MIC (Talaromyces marneffei): 6.25 µg/mL (≈ 14.5 µM)
diameter of the inhibition zone (DIZ) (Staphylococcus aureus): 10 mm
MIC (Staphylococcus aureus): 12.5 µg/mL (≈ 28.9 µM)
diameter of the inhibition zone (DIZ) (Streptococcus pyogenes): 14 mm
MIC (Streptococcus pyogenes): 6.25 µg/mL (≈ 14.5 µM)
diameter of the inhibition zone (DIZ) (Candida albicans): 10 mm
MIC (Candida albicans): 6.25 µg/mL (≈ 14.5 µM)
diameter of the inhibition zone (DIZ) (Aspergillus flavus): 10 mm
MIC (Aspergillus flavus): 6.25 µg/mL (≈ 14.5 µM)
diameter of the inhibition zone (DIZ) [1]: 10 mm
MIC [1]: 6.25 µg/mL (≈ 14.5 µM)
diameter of the inhibition zone (DIZ) (Pseudomonas aeruginosa): 10 mm
MIC (Pseudomonas aeruginosa): 6.25 µg/mL (≈ 14.5 µM)
diameter of the inhibition zone (DIZ) (Escherichia coli): 10 mm
MIC (Escherichia coli): 12.5 µg/mL (≈ 28.9 µM)
diameter of the inhibition zone (DIZ) (Aspergillus fumigatus): 12 mm
MIC (Aspergillus fumigatus): 6.25 µg/mL (≈ 14.5 µM)

COc1ccc2nc(C)cc(-n3cc(CN4CCN(c5ccc(F)cc5)CC4)nn3)c2c1
diameter of the inhibition zone (DIZ) (Klebsiella pneumoniae): 12 mm
MIC (Klebsiella pneumoniae): 6.25 µg/mL (≈ 14.5 µM)
diameter of the inhibition zone (DIZ) (Talaromyces marneffei): 12 mm
MIC (Talaromyces marneffei): 6.25 µg/mL (≈ 14.5 µM)
diameter of the inhibition zone (DIZ) (Staphylococcus aureus): 11 mm
MIC (Staphylococcus aureus): 12.5 µg/mL (≈ 28.9 µM)
diameter of the inhibition zone (DIZ) (Streptococcus pyogenes): <10 mm
MIC (Streptococcus pyogenes): 12.5 µg/mL (≈ 28.9 µM)
diameter of the inhibition zone (DIZ) (Candida albicans): 12 mm
MIC (Candida albicans): 6.25 µg/mL (≈ 14.5 µM)
diameter of the inhibition zone (DIZ) (Aspergillus flavus): 10 mm
MIC (Aspergillus flavus): 12.5 µg/mL (≈ 28.9 µM)
diameter of the inhibition zone (DIZ) [1]: 10 mm
MIC [1]: 6.25 µg/mL (≈ 14.5 µM)
diameter of the inhibition zone (DIZ) (Pseudomonas aeruginosa): 10 mm
MIC (Pseudomonas aeruginosa): 6.25 µg/mL (≈ 14.5 µM)
diameter of the inhibition zone (DIZ) (Escherichia coli): 12 mm
MIC (Escherichia coli): 6.25 µg/mL (≈ 14.5 µM)
diameter of the inhibition zone (DIZ) (Aspergillus fumigatus): 14 mm
MIC (Aspergillus fumigatus): 6.25 µg/mL (≈ 14.5 µM)

COc1ccc(N2CCN(Cc3cn(-c4cc(C)nc5ccc(OC)cc45)nn3)CC2)cc1
diameter of the inhibition zone (DIZ) (Klebsiella pneumoniae): 16 mm
MIC (Klebsiella pneumoniae): 6.25 µg/mL (≈ 14.1 µM)
diameter of the inhibition zone (DIZ) (Talaromyces marneffei): 18 mm
MIC (Talaromyces marneffei): 6.25 µg/mL (≈ 14.1 µM)
diameter of the inhibition zone (DIZ) (Staphylococcus aureus): 16 mm
MIC (Staphylococcus aureus): 6.25 µg/mL (≈ 14.1 µM)
diameter of the inhibition zone (DIZ) (Streptococcus pyogenes): 14 mm
MIC (Streptococcus pyogenes): 6.25 µg/mL (≈ 14.1 µM)
diameter of the inhibition zone (DIZ) (Candida albicans): 14 mm
MIC (Candida albicans): 6.25 µg/mL (≈ 14.1 µM)
diameter of the inhibition zone (DIZ) (Aspergillus flavus): 14 mm
MIC (Aspergillus flavus): 6.25 µg/mL (≈ 14.1 µM)
diameter of the inhibition zone (DIZ) [1]: 16 mm
MIC [1]: 6.25 µg/mL (≈ 14.1 µM)
diameter of the inhibition zone (DIZ) (Pseudomonas aeruginosa): 14 mm
MIC (Pseudomonas aeruginosa): 6.25 µg/mL (≈ 14.1 µM)
diameter of the inhibition zone (DIZ) (Escherichia coli): 20 mm
MIC (Escherichia coli): 6.25 µg/mL (≈ 14.1 µM)
diameter of the inhibition zone (DIZ) (Aspergillus fumigatus): 16 mm
MIC (Aspergillus fumigatus): 6.25 µg/mL (≈ 14.1 µM)

COc1ccc2nc(C)cc(-n3cc(CN4CCN(c5ccc(C)cc5)CC4)nn3)c2c1
diameter of the inhibition zone (DIZ) (Klebsiella pneumoniae): <10 mm
MIC (Klebsiella pneumoniae): 50 µg/mL (≈ 117 µM)
diameter of the inhibition zone (DIZ) (Talaromyces marneffei): <10 mm
MIC (Talaromyces marneffei): 25 µg/mL (≈ 58.3 µM)
diameter of the inhibition zone (DIZ) (Staphylococcus aureus): <10 mm
MIC (Staphylococcus aureus): 50 µg/mL (≈ 117 µM)
diameter of the inhibition zone (DIZ) (Streptococcus pyogenes): <10 mm
MIC (Streptococcus pyogenes): 50 µg/mL (≈ 117 µM)
diameter of the inhibition zone (DIZ) (Candida albicans): 12 mm
MIC (Candida albicans): 12.5 µg/mL (≈ 29.2 µM)
diameter of the inhibition zone (DIZ) (Aspergillus flavus): 12 mm
MIC (Aspergillus flavus): 12.5 µg/mL (≈ 29.2 µM)
diameter of the inhibition zone (DIZ) [1]: 12 mm
MIC [1]: 12.5 µg/mL (≈ 29.2 µM)
diameter of the inhibition zone (DIZ) (Pseudomonas aeruginosa): <10 mm
MIC (Pseudomonas aeruginosa): 50 µg/mL (≈ 117 µM)
diameter of the inhibition zone (DIZ) (Escherichia coli): <10 mm
MIC (Escherichia coli): 50 µg/mL (≈ 117 µM)
diameter of the inhibition zone (DIZ) (Aspergillus fumigatus): 10 mm
MIC (Aspergillus fumigatus): 12.5 µg/mL (≈ 29.2 µM)

COc1ccc(N2CCN(Cc3cn(-c4cc(C)nc5ccc(OC)cc45)nn3)CC2)c(C)c1
diameter of the inhibition zone (DIZ) (Klebsiella pneumoniae): 16 mm
MIC (Klebsiella pneumoniae): 6.25 µg/mL (≈ 13.6 µM)
diameter of the inhibition zone (DIZ) (Talaromyces marneffei): 14 mm
MIC (Talaromyces marneffei): 6.25 µg/mL (≈ 13.6 µM)
diameter of the inhibition zone (DIZ) (Staphylococcus aureus): 14 mm
MIC (Staphylococcus aureus): 12.5 µg/mL (≈ 27.3 µM)
diameter of the inhibition zone (DIZ) (Streptococcus pyogenes): 16 mm
MIC (Streptococcus pyogenes): 6.25 µg/mL (≈ 13.6 µM)
diameter of the inhibition zone (DIZ) (Candida albicans): 10 mm
MIC (Candida albicans): 6.25 µg/mL (≈ 13.6 µM)
diameter of the inhibition zone (DIZ) (Aspergillus flavus): 14 mm
MIC (Aspergillus flavus): 6.25 µg/mL (≈ 13.6 µM)
diameter of the inhibition zone (DIZ) [1]: 14 mm
MIC [1]: 6.25 µg/mL (≈ 13.6 µM)
diameter of the inhibition zone (DIZ) (Pseudomonas aeruginosa): 10 mm
MIC (Pseudomonas aeruginosa): 12.5 µg/mL (≈ 27.3 µM)
diameter of the inhibition zone (DIZ) (Escherichia coli): 14 mm
MIC (Escherichia coli): 12.5 µg/mL (≈ 27.3 µM)
diameter of the inhibition zone (DIZ) (Aspergillus fumigatus): 16 mm
MIC (Aspergillus fumigatus): 6.25 µg/mL (≈ 13.6 µM)
